# Entries after “also recorded” stand apart in the source; their conditions may differ.
# Columns and labels:
# [1] = Liver microsomes metabolic stability; type: in vitro ADME; conditions: human
# Method in brief: (§1)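 Test compound was incubated with liver microsomes or hepatocytes of each species, and parent depletion was quantified by LC-MS/MS. From this, in vitro half-life and intrinsic clearance were derived, along with predicted metabolic clearance and hepatic extraction ratio.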
# [2] = biological target: T1, CpPI(4)K (Cryptosporidium parvum, UniProt Q5CVD3); experiment: PI; type: biochemical, C. parvum; conditions: CpPI(4)K IC50, 3 μM ATP
# T1 sequence (Q5CVD3 1-1114): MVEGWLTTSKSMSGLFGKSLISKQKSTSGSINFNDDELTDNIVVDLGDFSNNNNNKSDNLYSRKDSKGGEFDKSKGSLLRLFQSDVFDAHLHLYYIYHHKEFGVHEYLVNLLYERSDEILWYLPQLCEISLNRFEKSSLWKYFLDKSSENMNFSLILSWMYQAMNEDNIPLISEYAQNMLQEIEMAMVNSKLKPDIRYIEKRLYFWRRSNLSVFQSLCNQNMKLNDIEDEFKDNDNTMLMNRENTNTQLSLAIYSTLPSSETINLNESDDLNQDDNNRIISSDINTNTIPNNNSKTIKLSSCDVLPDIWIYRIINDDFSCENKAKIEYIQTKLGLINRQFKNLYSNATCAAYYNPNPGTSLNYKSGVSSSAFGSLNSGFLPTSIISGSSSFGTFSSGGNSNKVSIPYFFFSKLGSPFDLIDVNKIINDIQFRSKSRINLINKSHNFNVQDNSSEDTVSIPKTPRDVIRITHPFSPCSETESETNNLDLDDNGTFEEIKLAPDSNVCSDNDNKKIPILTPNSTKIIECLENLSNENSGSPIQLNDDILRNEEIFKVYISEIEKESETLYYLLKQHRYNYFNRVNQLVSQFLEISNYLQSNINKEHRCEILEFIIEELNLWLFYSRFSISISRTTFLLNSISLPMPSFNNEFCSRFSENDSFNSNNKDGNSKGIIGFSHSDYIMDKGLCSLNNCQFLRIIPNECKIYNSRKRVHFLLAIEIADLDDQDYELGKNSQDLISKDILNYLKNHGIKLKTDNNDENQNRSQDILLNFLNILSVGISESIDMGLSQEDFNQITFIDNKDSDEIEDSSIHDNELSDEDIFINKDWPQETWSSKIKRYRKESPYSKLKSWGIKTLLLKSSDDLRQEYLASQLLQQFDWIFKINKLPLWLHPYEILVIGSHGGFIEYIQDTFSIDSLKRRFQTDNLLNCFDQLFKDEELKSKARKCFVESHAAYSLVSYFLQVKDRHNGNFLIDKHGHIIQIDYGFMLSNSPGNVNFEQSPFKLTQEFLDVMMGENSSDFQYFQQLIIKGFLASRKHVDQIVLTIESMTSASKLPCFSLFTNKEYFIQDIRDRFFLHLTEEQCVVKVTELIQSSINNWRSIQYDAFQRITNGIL
# Method in brief: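 Enzyme was pre-incubated with compound for 5 min at room temperature. The reaction was started with substrate mix at twice final strength (PI, ATP, Tris-HCl pH 7.5, DTT, 0.05% Triton X-100, MnCl2) and run 50 min at room temperature. ADP was measured by ADP-Glo luminescence. IC50s came from in-plate duplicate 10-point 3-fold dilutions, with DMSO and reference-inhibitor controls. The C. parvum enzymes (wild type and mutants) were full-length proteins expressed from baculovirus in Sf21 cells.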
# [3] = Hepatocytes metabolic stability; type: in vitro ADME; conditions: rat
# Method in brief: as §1
# [4] = Liver microsomes metabolic stability; type: in vitro ADME; conditions: rat
# Method in brief: as §1
# [5] = biological target: hERG potassium channel (Homo sapiens, UniProt Q12809); experiment: hERG Q-Patch; type: cell-based
# Sequence of hERG potassium channel (Q12809 whole entry): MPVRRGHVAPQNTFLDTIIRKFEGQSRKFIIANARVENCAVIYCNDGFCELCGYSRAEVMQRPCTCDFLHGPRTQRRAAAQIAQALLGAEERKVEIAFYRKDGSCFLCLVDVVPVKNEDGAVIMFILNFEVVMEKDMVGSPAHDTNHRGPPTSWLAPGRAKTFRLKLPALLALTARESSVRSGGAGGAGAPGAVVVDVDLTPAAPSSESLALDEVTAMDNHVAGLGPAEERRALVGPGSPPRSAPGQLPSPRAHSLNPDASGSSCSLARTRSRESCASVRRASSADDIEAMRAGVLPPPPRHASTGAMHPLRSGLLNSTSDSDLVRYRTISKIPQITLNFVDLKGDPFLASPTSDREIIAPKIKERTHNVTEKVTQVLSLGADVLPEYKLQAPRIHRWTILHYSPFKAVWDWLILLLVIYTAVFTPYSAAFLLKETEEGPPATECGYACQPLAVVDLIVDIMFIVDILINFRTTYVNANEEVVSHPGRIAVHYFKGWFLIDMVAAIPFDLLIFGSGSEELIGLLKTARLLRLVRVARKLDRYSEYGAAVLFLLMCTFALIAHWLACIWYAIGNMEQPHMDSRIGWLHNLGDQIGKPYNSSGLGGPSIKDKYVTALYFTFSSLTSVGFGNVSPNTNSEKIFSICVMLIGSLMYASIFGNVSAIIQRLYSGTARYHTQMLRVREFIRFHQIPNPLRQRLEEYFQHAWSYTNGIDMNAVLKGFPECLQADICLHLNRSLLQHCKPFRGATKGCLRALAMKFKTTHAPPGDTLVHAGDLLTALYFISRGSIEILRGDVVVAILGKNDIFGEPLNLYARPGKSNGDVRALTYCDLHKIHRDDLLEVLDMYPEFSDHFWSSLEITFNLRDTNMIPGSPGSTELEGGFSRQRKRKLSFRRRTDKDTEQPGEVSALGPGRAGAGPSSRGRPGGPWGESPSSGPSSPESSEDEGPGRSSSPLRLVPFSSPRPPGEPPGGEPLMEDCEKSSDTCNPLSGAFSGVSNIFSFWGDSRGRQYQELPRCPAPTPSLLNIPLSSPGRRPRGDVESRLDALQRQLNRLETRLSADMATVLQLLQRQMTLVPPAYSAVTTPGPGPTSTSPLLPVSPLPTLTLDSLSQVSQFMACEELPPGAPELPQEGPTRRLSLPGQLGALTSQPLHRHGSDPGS
# Method in brief: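 hERG potassium current was recorded at near-physiological temperature in stably transfected mammalian cells expressing hERG. The test compound was applied as a 4-point dose response spanning 1–30.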
# [6] = system: C. parvum; experiment: Host cell invasion assay; type: cell-based, Cryptosporidium parvum; conditions: HCT-8, 3 h; EDI048 and KDU731 20 µM, wiskostatin 11.3 µM
# Method in brief: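 HCT-8 monolayers were 95–100% confluent. Compounds were added at twice the final concentration 1 h before infection with 50,000 primed oocysts per well. Plates were kept 3 h at 37 °C, 5% CO2, then washed with PBS-0.1% Tween 20, fixed in 4% PFA for 15 min at room temperature, permeabilized with 0.25% Triton X-100 and blocked in 4% BSA. Vacuoles were stained with fluorescein-VVL and nuclei with Hoechst, then imaged.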
# [7] = system: CYP3A4 / 1A2 / 2B6; experiment: CYP3A4 / 1A2 / 2B6 hepatocyte induction assay; type: in vitro ADME
# [8] = biological target: hNav1.5 (Homo sapiens, UniProt Q14524); experiment: Patch clamp Nav1.5 Quattro; type: cell-based
# Sequence of hNav1.5 (Q14524 whole entry): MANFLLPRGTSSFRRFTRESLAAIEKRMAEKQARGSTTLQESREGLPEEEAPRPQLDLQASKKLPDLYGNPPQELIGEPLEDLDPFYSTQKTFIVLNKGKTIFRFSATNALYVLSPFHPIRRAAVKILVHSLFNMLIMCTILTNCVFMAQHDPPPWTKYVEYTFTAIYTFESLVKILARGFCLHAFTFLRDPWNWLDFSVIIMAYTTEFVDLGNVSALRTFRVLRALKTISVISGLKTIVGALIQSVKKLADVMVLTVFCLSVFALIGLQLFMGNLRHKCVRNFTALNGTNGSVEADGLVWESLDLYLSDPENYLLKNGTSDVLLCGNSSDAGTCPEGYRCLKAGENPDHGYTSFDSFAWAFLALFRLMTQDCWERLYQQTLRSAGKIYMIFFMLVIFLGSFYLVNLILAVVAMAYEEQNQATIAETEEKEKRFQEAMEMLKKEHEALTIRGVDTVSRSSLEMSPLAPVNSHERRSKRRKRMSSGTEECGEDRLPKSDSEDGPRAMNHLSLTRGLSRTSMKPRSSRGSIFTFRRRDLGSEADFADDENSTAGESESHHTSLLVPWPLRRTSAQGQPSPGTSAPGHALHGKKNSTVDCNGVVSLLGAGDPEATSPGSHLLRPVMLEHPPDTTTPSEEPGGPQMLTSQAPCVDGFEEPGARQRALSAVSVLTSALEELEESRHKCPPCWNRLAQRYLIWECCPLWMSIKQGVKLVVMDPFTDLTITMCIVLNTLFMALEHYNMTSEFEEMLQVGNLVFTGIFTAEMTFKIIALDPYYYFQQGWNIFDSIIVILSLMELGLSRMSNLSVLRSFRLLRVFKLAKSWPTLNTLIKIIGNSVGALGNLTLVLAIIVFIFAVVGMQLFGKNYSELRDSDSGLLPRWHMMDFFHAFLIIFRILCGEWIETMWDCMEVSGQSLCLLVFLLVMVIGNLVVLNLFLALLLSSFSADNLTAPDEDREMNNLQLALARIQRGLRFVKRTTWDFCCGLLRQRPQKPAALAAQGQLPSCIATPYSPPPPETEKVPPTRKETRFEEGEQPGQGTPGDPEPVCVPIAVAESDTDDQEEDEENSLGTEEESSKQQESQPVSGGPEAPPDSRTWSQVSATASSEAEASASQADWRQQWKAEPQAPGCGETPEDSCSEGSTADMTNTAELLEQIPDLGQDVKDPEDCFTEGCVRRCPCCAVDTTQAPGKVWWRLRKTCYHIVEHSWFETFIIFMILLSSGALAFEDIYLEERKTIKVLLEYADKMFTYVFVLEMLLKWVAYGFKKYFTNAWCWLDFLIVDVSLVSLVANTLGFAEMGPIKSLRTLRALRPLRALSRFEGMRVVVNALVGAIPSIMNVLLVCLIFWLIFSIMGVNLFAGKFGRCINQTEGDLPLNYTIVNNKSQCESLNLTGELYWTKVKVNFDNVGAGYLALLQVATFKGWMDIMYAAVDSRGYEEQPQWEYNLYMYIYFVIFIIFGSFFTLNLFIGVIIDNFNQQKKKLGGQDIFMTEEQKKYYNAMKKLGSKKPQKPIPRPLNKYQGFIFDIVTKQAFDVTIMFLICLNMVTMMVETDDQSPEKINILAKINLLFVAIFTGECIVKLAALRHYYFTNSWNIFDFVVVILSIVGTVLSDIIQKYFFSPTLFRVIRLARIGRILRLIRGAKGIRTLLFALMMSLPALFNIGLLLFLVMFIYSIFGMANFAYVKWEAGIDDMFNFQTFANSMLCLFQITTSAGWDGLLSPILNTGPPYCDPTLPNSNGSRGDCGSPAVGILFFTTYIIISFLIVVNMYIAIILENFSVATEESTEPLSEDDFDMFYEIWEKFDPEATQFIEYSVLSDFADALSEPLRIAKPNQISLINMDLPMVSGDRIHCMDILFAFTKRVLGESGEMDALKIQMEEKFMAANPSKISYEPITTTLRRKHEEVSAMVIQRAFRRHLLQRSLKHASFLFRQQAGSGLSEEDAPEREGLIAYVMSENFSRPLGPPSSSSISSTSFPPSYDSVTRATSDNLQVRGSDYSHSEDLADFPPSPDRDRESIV
# Method in brief: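 Each channel was stably expressed in HEK293 cells and tested by patch clamp with a 7-point concentration-response.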
# [9] = biological target: CYP3A4 (Homo sapiens, UniProt P08684); experiment: CYP3A4 time-dependent inhibition; type: in vitro ADME
# Sequence of CYP3A4 (P08684 whole entry): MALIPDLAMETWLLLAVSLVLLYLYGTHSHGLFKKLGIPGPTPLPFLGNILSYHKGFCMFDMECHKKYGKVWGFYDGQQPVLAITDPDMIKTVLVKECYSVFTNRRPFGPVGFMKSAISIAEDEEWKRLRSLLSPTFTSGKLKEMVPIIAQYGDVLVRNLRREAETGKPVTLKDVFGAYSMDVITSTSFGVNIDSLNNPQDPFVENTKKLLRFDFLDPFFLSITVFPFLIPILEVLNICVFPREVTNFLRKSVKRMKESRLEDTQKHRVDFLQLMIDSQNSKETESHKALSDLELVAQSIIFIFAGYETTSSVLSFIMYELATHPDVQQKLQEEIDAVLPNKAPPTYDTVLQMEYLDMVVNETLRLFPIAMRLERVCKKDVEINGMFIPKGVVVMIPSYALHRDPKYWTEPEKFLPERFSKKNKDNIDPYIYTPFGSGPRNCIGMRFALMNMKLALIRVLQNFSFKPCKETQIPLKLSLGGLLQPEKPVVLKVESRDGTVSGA
# [10] = In vivo pharmacokinetic analysis; parameters: species or system mouse
# Method in brief: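 Animals were male C57BL/6 mice (8–10 weeks), Wistar rats (8–10 weeks) and beagle dogs (12–14 weeks). Each received oral and i.v. doses, with plasma sampling for PK parameters.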
# [11] = Neonatal calf pharmacokinetics; type: in vivo; conditions: bovine, plasma, po, 10 mg/kg
# Method in brief: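 Calves were dosed orally at 10 mg/kg birth weight every 12 h, at least 2 h after feeding. On day 1, blood was drawn before dosing and at several timepoints up to 12 h.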
# [12] = 2 weeks GLP dog toxicology study with toxicokinetics; type: in vivo; conditions: for AUC(0-t): AUC0-8, dog
# [13] = male, C57BL/6, mouse, plasma, iv, 1 mg/kg
# [14] = male, C57BL/6, mouse, plasma, po, 10 mg/kg
smiles,measurement,setting,value
"CN(C(=O)c1ccn2ncc(-c3ccc(C(N)=O)cc3)c2c1)c1ccc(C#N)cn1 [KDU731, 3–(4-carbamoylphenyl)-N-(5-cyanopyridin-2-yl)-N-methylpyrazolo [1,5-a]pyridine-5-carboxamide, reference compound]",Microsomal ER,[1],39%
same,microsomal CLint,[1],13 µL/min/mg
same,IC50,[2],17 ± 8 nM
same,Hepatocytes ER,[3],36%
same,hepatocyte CLint,[3]; hepatocytes,6.9 µL/min/1e6 cells
same,Microsomal ER,[4],47%
same,microsomal CLint,[4],29 µL/min/mg
same,IC50,[5],23 µM
same,sporozoite invasion,[6],inactive
same,CYP3A4 / 1A2 / 2B6 hepatocyte induction assay,[7],Non-inducer
same,IC50,[8],> 50 µM
same,Time dependent inhibition 3A4,[9],Negative
"CNC(=O)c1ccc(-c2cnn3ccc(C(=O)N(C)c4ccc(Cl)c(C(=O)OC)c4)cc23)cc1 [EDI048, methyl 2-chloro-5-(N-methyl-3-(4-(methylcarbamoyl)phenyl)pyrazolo[1,5-a]pyridine-5-carboxamido)benzoate]",Microsomal ER,[1],92%
same,microsomal CLint,[1]; liver microsomes,222 µL/min/mg
same,AUC,[10]; [13],0.668 µM·h
same,Vd,[10]; [13],1.05 L/kg
same,clearance,[10]; [13],66.7 mL/min/kg
same,half-life,[10]; [13],25.8 min
same,AUC,[10]; [14],0.0204 µM·h
same,Cmax,[10]; [14],8.4 nM
same,Tmax,[10]; [14],1 h
same,bioavailability,[10]; [14],0.4%
same,Cmax,"[10]; mouse, oral 1 mg/kg",<LLOQ
same,Cmax,"[10]; mouse, oral 3 mg/kg",<LLOQ
same,IC50,[2],4 ± 2 nM
same,Microsomal ER,[4],96%
same,microsomal CLint,[4]; liver microsomes,> 700 µL/min/mg
same,Tmax,[11]; infected calves with diarrhea,12 h
same,Tmax,[11]; uninfected healthy calves,2 h
same,IC50,[5],8.3 µM
same,sporozoite invasion,[6],inactive; also recorded: does not affect sporozoite invasion
same,NOAEL at 14 days,"[12]; both, beagle, dog, in vivo, po",1000 mg/kg/day
same,Tmax,"[12]; both, beagle, dog, plasma, oral, dog toxicity study",≤ 75 min
same,AUC(0-t),"[12]; both, beagle, dog, plasma, po, 1000 mg/kg/day, EDI048 1000 mg/kg/day, day 1",459 ng·h/mL
same,AUC(0-t),"[12]; both, beagle, dog, plasma, po, 1000 mg/kg/day, EDI048 1000 mg/kg/day, day 14",634 ng·h/mL
same,Cmax,"[12]; both, beagle, dog, plasma, po, 1000 mg/kg/day, Cmax, dog, EDI048 1000 mg/kg/day, day 14",169 ng/mL
same,Tmax,"[12]; both, beagle, dog, plasma, po, 1000 mg/kg/day, dog, EDI048 1000 mg/kg/day, day 1",57 min
same,Tmax,"[12]; both, beagle, dog, plasma, po, 1000 mg/kg/day, dog, EDI048 1000 mg/kg/day, day 14",45 min
same,cardiovascular findings in dogs,[12]; up to 1000 mg/kg/day,no EDI048-related cardiovascular findings
same,CYP3A4 / 1A2 / 2B6 hepatocyte induction assay,[7],Non-inducer
same,IC50,[8],> 50 µM
same,Time dependent inhibition 3A4,[9],Weak positive
same,KI (inactivation),[9]; human,2100 nM

# Reference: publication PMC11522000 (Nature Microbiology, 2024)
